From PubChem BioAssay
Rows were chosen to be rich in hits. Some 2.3% of all compounds tested hit in one or more screens of this group.
TRPC4 agonist = activators of mouse TRPC4 channel, primary screen, Fluo4 calcium, HEK293 TRPC4beta/mu-opioid cells; Short transient receptor potential channel 4 (Mus musculus), Q9QUQ5; Fluo4 calcium fluorescence; stronger effect = higher value; B-score at 10 µM; 310,000 compounds, 0.49% hits; AID 2237, 2010;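 active = B-score above 5 SD of library B-scores, and initial fluorescence ratio not above library mean plus 5 SD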;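 note: positive B-score marks a calcium rise read as TRPC4 activation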
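Incubation: 45 min room-temperature Fluo4 loading, 110 s read / System: HEK293 cells stably co-expressing mouse TRPC4beta and mu-opioid receptor / Signal: Fluo4 fluorescence, kinetic / Control set: buffer (low) and maximal DAMGO (high) / Measure: integrated baseline-normalised fluorescence ratio, converted to per-well B score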
TRPC4 potent = positive allosteric modulators of TRPC4, primary screen, cell-based, mouse TRPC4beta, HEK293 mu-opioid, Fluo-4 calcium; 310,000 compounds, 0.42% hits; DAMGO EC20, Fluo-4 Ca2+ flux; stronger effect = higher value; B-score at 10 µM; Short transient receptor potential channel 4 (Mus musculus), Q9QUQ5; AID 2227, 2009;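 active = B-score of calcium response area above 5 SD of library B-scores, with initial fluorescence ratio within 5 SD of library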
TRPC6 act = mouse TRPC6 channel activators, primary screen, cell-based, HEK293, membrane potential dye. Short transient receptor potential channel 6 (Mus musculus), Q61143. HEK293-TRPC6 membrane potential dye fluorescence; stronger effect = higher value. B-score at 10 µM. 310,000 compounds, 0.13% hits. AID 2550, 2010;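 active = B-score of the integrated fluorescence ratio above library mean plus 3 SD, and starting fluorescence ratio within library mean plus 5 SD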;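 note: higher score means more depolarization so channel activation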
TRPC4 inh = inhibitors of mouse TRPC4 channel, primary screen, Fluo4 calcium, HEK293 TRPC4beta/mu-opioid cells; 300,000 compounds, 0.39% hits; DAMGO-evoked Fluo4 calcium flux; stronger effect = lower value; B-score at 10 µM; Short transient receptor potential channel 4 (Mus musculus), Q9QUQ5;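 active = B-score over 3 SD under the library average, no early fluorescence shift, positive overall ratio signal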
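Assay system: Stable TRPC4beta/mu-opioid receptor HEK293 cells | Reagent: DAMGO in two steps, submaximal then maximal | Compound dosing: Single concentration per test compound | Signal: Fluo4 Ca2+ flux fluorescence | Evaluation: Per-well B score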
TRPC6 inhibitor = mouse TRPC6 channel inhibitors, primary screen, cell-based, HEK293, membrane potential dye. ACh-evoked depolarization; stronger effect = lower value. B-score at 10 µM. AID 2553, 2010. 310,000 compounds, 1.1% hits. Short transient receptor potential channel 6 (Mus musculus), Q61143;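 active = B-score under library mean minus 3 SD, initial fluorescence not abnormally high, positive integrated signal ratio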;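 note: B-score derived from integrated fluorescence ratio over the kinetic read; more negative B-score means stronger inhibition of depolarization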
TRPC4 sel inh 2 = second check of whether TRPC6 inhibitors also affect mouse TRPC4 | inhibition, % at 10 µM | shares compounds with TRPC6 inhibitor | HEK293 TRPC4/MOR, membrane potential dye fluorescence; channel activated by saturating DAMGO dose | 920 compounds, 42% hits;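 active = compounds whose fluorescence signal differed from control wells by over 3 SD, either direction, in both duplicate plates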
TRPC4 spec = mouse TRPC4 modulation by TRPC6 hits, confirmation, selectivity assay for TRPC6 inhibitor project, cell-based, HEK293 TRPC4/mu-opioid, membrane potential dye. shares compounds with TRPC6 inhibitor. membrane potential fluorescence. activity change, negative = inhibition, % at 10 µM. 920 compounds, 61% hits. AID 2777, 2010;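 active = rise or fall in signal beyond 3 SD of buffer-only wells in both replicate plates, either sign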;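 note: integrated kinetic ratio of fluorescence range over baseline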
HEK293 MPD ctr 2-1 = nonspecific membrane potential effects, parental HEK293, confirmation, counter-screen for TRPC6 inhibitor project, cell-based, second counter screen; parental HEK293 membrane potential dye fluorescence; maximal acetylcholine challenge after compound addition; signal change vs control, % at 10 µM; 920 compounds, 31% hits; AID 2779, 2010; shares compounds with TRPC6 inhibitor;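 active = membrane potential signal moving either way by over 3 SD of the maximum-effect control, in both duplicate plates, meaning non-specific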
HEK293 MPD ctr-1 = membrane potential modulation in parental HEK293, confirmation, counter-screen for TRPC6 inhibitor project, cell-based. shares compounds with TRPC6 inhibitor. parental HEK293 membrane potential dye fluorescence. membrane potential signal change, % at 10 µM. 920 compounds, 60% hits. AID 2780, 2010;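 active = membrane potential signal shifting up or down by more than 3 SD of buffer-only wells, on both duplicate plates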
HEK293 MPD ctr-2 = parental HEK293 membrane potential modulation, confirmation, counter-screen for TRPC6 modulator project, cell-based | shares compounds with TRPC6 inhibitor | membrane potential dye fluorescence | membrane potential signal change, % at 10 µM | 2,400 compounds, 51% hits;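 active = membrane potential signal moves up or down beyond 5 SD from buffer-only wells, on both duplicate plates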
HEK293 MPD ctr 2-2 = parental HEK293 nonspecific activity of TRPC6 modulators, second screen. membrane potential dye fluorescence; after compound, maximal acetylcholine stimulation. 2,400 compounds, 14% hits. shares compounds with TRPC6 inhibitor. inhibition, % at 10 µM;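 active = membrane potential signal drops by more than 5 SD from the mean control signal, in both duplicate plates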
TRPC4 ctr mod = TRPC4 modulation by TRPC6 hit compounds, confirmation, selectivity assay for TRPC6 modulator project, cell-based, HEK293 TRPC4/mu-opioid, membrane potential dye, mouse; 2,400 compounds, 69% hits; AID 488927, 2010; shares compounds with TRPC6 inhibitor; membrane potential fluorescence; percent change from control (negative = decrease, positive = increase), % at 10 µM;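 active = membrane potential signal moved up or down beyond 5 SD of buffer control wells, in both duplicate plates, actives on both sides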
TRPC4 ctr inh 2 = second selectivity test of TRPC6 modulators against mouse TRPC4 | AID 488928 | HEK293 TRPC4/mu-opioid, membrane potential dye fluorescence; stimulated with maximal-effect DAMGO | shares compounds with TRPC6 inhibitor | 2,400 compounds, 55% hits | inhibition, % at 10 µM;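 active = drop in membrane potential signal beyond 5 SD of the control wells in both duplicate plates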;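 note: TRPC4 counter screen for TRPC6 hits run under conditions tuned for TRPC6 not TRPC4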
TRPC6 block conf = mouse TRPC6 channel inhibitors, confirmation, HEK293 cells, membrane potential dye, duplicate. inhibition, % at 10 µM. shares compounds with TRPC6 inhibitor. ACh-evoked depolarization. 3,300 compounds, 43% hits;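 active = fluorescence ratio falls more than 5 SD below the full-stimulation control mean, in both duplicate runs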;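 note: integrated fluorescence ratio of peak minus minimum over baseline after agonist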
TRPC6 act conf = mouse TRPC6 channel activators, confirmation, HEK293 cells, membrane potential dye, duplicate; HEK293-TRPC6 membrane potential dye fluorescence, FDSS; AID 488961, 2010; activation, % at 10 µM; 2,800 compounds, 11% hits; shares compounds with TRPC6 inhibitor;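 active = ratio signal rise beyond 5 SD above unstimulated control wells' mean, seen in both duplicate runs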
Of the large screens only hits and unclear results are named; the others gave an inactive call (follow-up assays come after a bar, where shown).

COc1cccc(OCc2cc(C(=O)N(Cc3ccccc3)CC3CC3)no2)c1	TRPC6 inhibitor -5.2 | HEK293 MPD ctr-2 131% | HEK293 MPD ctr 2-2 inactive | TRPC4 ctr mod 26% | TRPC4 ctr inh 2 inactive | TRPC6 block conf inactive
Clc1ccc2nc(CN3CCCCC3)cn2c1	none
CCOc1ccc(NC(=O)c2ccc(NC(=O)CSc3nc4ccccc4c(=O)[nH]3)cc2)cc1	none
CCCCNCC#CCOc1cc(C)ccc1C(C)C	none
Cc1ccc(-n2nc3c(c2NC(=O)c2c(-c4ccccc4Cl)noc2C)CS(=O)(=O)C3)c(C)c1	TRPC6 inhibitor -5.47 | HEK293 MPD ctr-2 100.0% | HEK293 MPD ctr 2-2 inactive | TRPC4 ctr mod 24.0% | TRPC4 ctr inh 2 inactive | TRPC6 block conf inactive
Cc1cccc(CC(=O)Nc2ccc(C(=O)N3CCOCC3)cc2)c1	none
Cc1ccc2cccnc2c1N	none
O=C(CN1C2=NCCN2c2ccccc21)c1ccc2c(c1)OCO2	none
CSc1nnc(NC(=O)c2ccc(S(=O)(=O)N3CCOCC3)cc2)s1	none
O=C/C=C/c1c(-c2ccccc2)cc2oc3ccccc3cc1-2	TRPC6 inhibitor -9.3 | TRPC4 sel inh 2 inactive | TRPC4 spec inactive | HEK293 MPD ctr 2-1 inactive | HEK293 MPD ctr-1 inactive | TRPC6 block conf inactive | TRPC6 act conf inactive
CCOC(=O)N1CCN(C(=O)c2cccc(NS(=O)(=O)c3ccc(F)c(F)c3)c2)CC1	none
